ChEMBL document CHEMBL1127020, “3-Quinolinecarboxamides. A series of novel orally-active antiherpetic agents” (1993)
≈ marks a conversion by molar mass, not a printed value. Calls of active or inactive are those of the source. The calls are words filed in the database; no cut-off is given here.

Tests used:
[1] = system: Human alphaherpesvirus 2; experiment: In vitro maximum tolerated level against herpes simplex virus-2 (HSV-2) by plaque-reduction assay in vero cells; type: functional
[2] = system: Human alphaherpesvirus 2; experiment: (§1) In vitro minimum inhibitory concentration against herpes simplex virus-2 (HSV-2) by plaque-reduction assay in vero cells; type: functional
[3] = system: Human alphaherpesvirus 2; experiment: Minimum effective dose against herpes simplex virus-2 (HSV-2) by oral administration in female mice.; type: functional, organism-based
Procedure, shortened: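 Swiss female ICR mice (13–15 g) infected intravaginally with HSV-2 (Curtis) at a dose set for 80% mortality. Compound suspended in 1% gum tragacanth/2% Tween 80, given intragastrically at serial 2-fold doses, 20 mice per dose, 2 h before infection then twice daily for 5 d. Mortality followed 14 d; MED = lowest dose with survival differing from placebo (Mantel-Cox, Breslow).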

[4] = system: Human alphaherpesvirus 2; experiment: In vivo maximum tolerated dose against herpes simplex virus-2 (HSV-2) by oral administration in female mice; type: functional
[5] = system: Human alphaherpesvirus 2; experiment: as §1; type: functional, organism-based
Procedure, shortened: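 Vero monolayers (2 days old, confluent; Hank's MEM + 5% inactivated FCS, 37 °C, 2% CO2) infected with ~80 PFU; after 1-h adsorption, overlay of M199/5% FCS with 1:150 human immune serum globulin plus serial 2-fold compound dilutions (1:200 from DMSO). 3 d incubation, glutaraldehyde fix, crystal violet stain, plaque count. MIC = lowest concentration giving 50% plaque reduction; mean of ≥2 experiments.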

Compound | MIC [5] | MTL [1] | MIC [2] | MED [3] | MTD [4]
CCn1cc(C(N)=O)c(=O)c2ccc(-c3cccnc3)cc21 | – | 50 µg/mL | 12 µg/mL (≈ 40.9 µM) | inactive | 100 mg/kg
NC(=O)c1cn(-c2ccc(C(F)(F)F)cc2)c2cc(-c3ccncc3)ccc2c1=O | – | >100 µg/mL | 1 µg/mL (≈ 2.44 µM) | inactive | 50 mg/kg
CCn1cc(C(=O)NCCO)c(=O)c2ccc(-c3ccncc3)cc21 | inactive | 25 µg/mL | – | – | –
CCn1cc(C2=NCCN2)c(=O)c2ccc(-c3ccncc3)cc21 | inactive | >100 µg/mL | – | – | –
CCn1cc(C(N)=O)c(=O)c2ccc(N3CCN(C)CC3)cc21 | inactive | 50 µg/mL | – | – | –
CCn1cc(C(N)=O)c(=O)c2ccc(-c3cc(C)no3)cc21 | – | >100 µg/mL | 12 µg/mL (≈ 40.4 µM) | inactive | >200 mg/kg
Cc1cc(-c2ccc3c(=O)c(C(N)=O)cn(-c4ccc(F)cc4)c3c2)on1 | – | >100 µg/mL | 0.26 µg/mL (≈ 0.716 µM) | inactive | >200 mg/kg
NC(=O)c1cnc2cc(-c3ccncc3)ccc2c1O | inactive | 12.5 µg/mL | – | – | –
CCn1cc(C2=NCCO2)c(=O)c2ccc(-c3ccncc3)cc21 | inactive | 12.5 µg/mL | – | – | –
CCn1cc(C(N)=O)c(=O)c2ccc(-c3ccno3)cc21 | – | 12.5 µg/mL | 5 µg/mL (≈ 17.6 µM) | inactive | >200 mg/kg
NC(=O)c1c(O)c2ccc(-c3ccncc3)cc2n2c1nc1ccccc12 | – | 0.4 µg/mL | – | – | –
COc1ccc(-n2cc(C(N)=O)c(=O)c3ccc(-c4ccncc4)cc32)cc1 | – | >25 µg/mL | 1.3 µg/mL (≈ 3.5 µM) | inactive | 50 mg/kg
Cc1ccc(-n2cc(C(N)=O)c(=O)c3ccc(-c4ccncc4)cc32)cc1 | – | >25 µg/mL | 0.63 µg/mL (≈ 1.77 µM) | inactive | 50 mg/kg
NC(=O)c1c(O)c2ccc(-c3ccncc3)cc2n(-c2ccc(F)cc2)c1=O | – | >100 µg/mL | 11 µg/mL (≈ 29.3 µM) | – | –
CCCCn1cc(C(N)=O)c(=O)c2ccc(-c3ccncc3)cc21 | – | 6.25 µg/mL | 5.2 µg/mL (≈ 16.2 µM) | inactive | 50 mg/kg
CCn1cc(C#N)c(=O)c2ccc(-c3ccncc3)cc21 | inactive | 100 µg/mL | – | – | –
Oc1nc2c(O)c3ccc(-c4ccncc4)cc3n(-c3ccc(F)cc3)c-2n1 | – | >100 µg/mL | – | – | –

Compound | MIC [5] | MTL [1] | MIC [2] | MED [3] | MTD [4]
CCn1cc(C(=O)NCCN)c(=O)c2ccc(-c3ccncc3)cc21 | inactive | >100 µg/mL | – | – | –
CCn1cc(C(=O)N(C)C)c(=O)c2ccc(-c3ccncc3)cc21 | inactive | >100 µg/mL | – | – | –
Cc1cc(-c2ccc3c(=O)c(C(N)=O)cn(-c4ccc(F)cc4)c3c2)sn1 | – | >100 µg/mL | 0.25 µg/mL (≈ 0.659 µM) | inactive | >100 mg/kg
C=CCn1cc(C(N)=O)c(=O)c2ccc(-c3ccncc3)cc21 | – | 6.25 µg/mL | 2.9 µg/mL (≈ 9.5 µM) | inactive | <50 mg/kg
CCn1cc(C(=O)NCCN(C)C)c(=O)c2ccc(-c3ccncc3)cc21 | inactive | >100 µg/mL | – | – | –
Cc1ccc(-n2cc(C(N)=O)c(=O)c3ccc(-c4ccncc4)cc32)cc1C | – | >100 µg/mL | 1 µg/mL (≈ 2.71 µM) | inactive | >200 mg/kg
NC(=O)c1cn(-c2ccc(F)cc2F)c2cc(-c3ccncc3)ccc2c1=O | – | 3.1 µg/mL | 2.2 µg/mL (≈ 5.83 µM) | inactive | <25 mg/kg
CCn1cc(C(=O)NOC)c(=O)c2ccc(-c3ccncc3)cc21 | inactive | 25 µg/mL | – | – | –
CCn1cc(C(N)=O)c(=O)c2ccc(-c3ccccn3)cc21 | – | 25 µg/mL | 14 µg/mL (≈ 47.7 µM) | inactive | 100 mg/kg
NC(=O)c1cn(C2CC2)c2cc(-c3ccncc3)ccc2c1=O | – | 25 µg/mL | 4 µg/mL (≈ 13.1 µM) | inactive | 25 mg/kg
CCn1cc(C(N)=O)c(=O)c2ccc(-c3c(C)cncc3C)cc21 | – | 12.5 µg/mL | 9.9 µg/mL (≈ 30.8 µM) | inactive | 25 mg/kg
CCC(=O)c1c(O)c2ccc(-c3ccncc3)cc2n(-c2ccc(F)cc2)c1=O | – | – | > 100 µg/mL | – | –
Cn1cc(C(N)=O)c(=O)c2ccc(-c3ccncc3)cc21 | – | >25 µg/mL | 4.6 µg/mL (≈ 16.5 µM) | inactive | 25 mg/kg
NC(=O)c1cn(-c2ccc(F)cc2)c2cc(-c3ccccc3)ccc2c1=O | – | 12.5 µg/mL | 0.82 µg/mL (≈ 2.29 µM) | inactive | >200 mg/kg
CCCCCn1cc(C(N)=O)c(=O)c2ccc(-c3ccncc3)cc21 | – | 6.25 µg/mL | 4.8 µg/mL (≈ 14.3 µM) | inactive | 50 mg/kg
NC(=O)c1cn(Cc2ccc(Cl)c(Cl)c2)c2cc(-c3ccncc3)ccc2c1=O | – | >100 µg/mL | 1.7 µg/mL (≈ 4.01 µM) | inactive | >100 mg/kg
CCn1c(N)c(C(N)=O)c(=O)c2ccc(-c3ccncc3)cc21 | – | >12.5 µg/mL | 9 µg/mL (≈ 29.2 µM) | – | >100 mg/kg

The next lines start with results.

MIC [5] | Compound | MTL [1] | MIC [2] | MED [3] | MTD [4]
inactive | CCn1cc(C(N)=O)c(=O)c2ccc(I)cc21 | >100 µg/mL | – | – | –
inactive | CCn1cc(C(N)=O)c(=O)c2ccc(-c3cnc(C)s3)cc21 | >100 µg/mL | – | – | –
inactive | CCn1cc(C(=O)O)c(=O)c2ccc(-c3ccncc3)cc21 [ROSOXACIN] | >200 µg/mL | – | – | –
inactive | CCn1cc(C(N)=O)c(=O)c2ccc(-c3ccccc3)cc21 | 50 µg/mL | – | – | –
inactive | CCCn1cc(C(N)=O)c(=O)c2ccc(-c3ccncc3)cc21 | 6.25 µg/mL | – | – | –
inactive | CCn1cc(C(N)=O)c(=O)c2ccc(Cl)cc21 | >100 µg/mL | – | – | –
inactive | CC(C)(C)c1ccc(-n2cc(C(N)=O)c(=O)c3ccc(-c4ccncc4)cc32)cc1 | >25 µg/mL | – | – | –
inactive | CCn1cc(C(N)=O)c(=O)c2ccccc21 | 50 µg/mL | – | – | –
inactive | CCn1c(C)c(C(N)=O)c(=O)c2ccc(-c3ccncc3)cc21 | 50 µg/mL | – | – | –
inactive | NC(=O)c1csc2cc(-c3ccncc3)ccc2c1=O | >100 µg/mL | – | – | –
inactive | NC(=O)c1cn(CCO)c2cc(-c3ccncc3)ccc2c1=O | 50 µg/mL | – | – | –
inactive | NC(=O)c1cn(-c2ccc(F)cc2)c2cc(Cl)ccc2c1=O | >12.5 µg/mL | – | – | –
inactive | CCn1cc(C(N)=O)c(=O)c2ccc(-c3ccc(N)cc3)cc21 | 6.25 µg/mL | – | – | –
inactive | CCn1cc(C(N)=O)c(=O)c2ccc(-n3ccnc3)cc21 | 50 µg/mL | – | – | –
inactive | CCn1cc(C(N)=O)c(=O)c2ccc(-c3ccc([N+](=O)[O-])cc3)cc21 | >100 µg/mL | – | – | –
inactive | NC(=O)c1cn(-c2ccc(F)cc2)c2cc(Br)ccc2c1=O | 6.25 µg/mL | – | – | –
inactive | CCn1cc(C(N)=O)c(=O)c2ccc(F)cc21 | 50 µg/mL | – | – | –
